Experimental data as given in ChEMBL document CHEMBL1156462, “Seco-pregnane steroids target the subgenomic RNA of alphavirus-like RNA viruses” (Proc Natl Acad Sci U S A, 2007).
The source made the active and inactive calls. No cut-off for these calls is given here.

How the values were obtained:
[1] = Selectivity index, ratio of CC50 for BHK21 cells to EC50 for Getah virus; format: toxicity, cell-based, BHK-21; settings: hamster, read-out: Ratio CC50/EC50
Summary of the method: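 Getah virus was tested on BHK-21 cells seeded at 2 × 10⁵ per well 24 h before use, infected at a dose giving 100% CPE at 3 dpi. Compound was premixed with virus at final 100–0 nM. EC50 was taken as 50% inhibition of cytopathogenicity. Index = 50% cytotoxicity concentration/EC50.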

[2] = system: Tobacco mosaic virus; assay: Inhibition of coat protein sgRNA accumulation in TMV U1 infected Nicotiana tabacum cv K326 plant leaves at 50 nM by Northern blot; format: functional, organism-based
Summary of the method: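 N. tabacum cv. K326 leaves inoculated with TMV with or without 50 nM compound; inoculated and upper uninoculated leaves collected at 5 dpi. TRIzol total RNA probed with CP gene sequence by Northern blot, 28S rRNA as loading control.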

[3] = system: Tobacco mosaic virus; assay: Inhibition of TMV U1 replication in tobacco BY2 protoplast by local lesion assay using Chenopodium quinoa leaves; format: functional, organism-based
Summary of the method: (§1)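 TMV premixed with compound at a range of concentrations used to inoculate tobacco BY-2 protoplasts; virus multiplication then assayed by counting local lesions on the local lesion host Chenopodium quinoa.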

[4] = system: Tobacco mosaic virus; assay: Inhibition of TMV U1 multiplication in tobacco BY2 protoplast at 40 nM assessed as local lesion size on Chenopodium quinoa leaves by local lesion assay; format: functional
[5] = system: Sindbis virus; assay: Reduction of Sindbis virus infection-induced mortality rate in newborn BALB/c mouse assessed as long term survivors at 100 mg/kg; format: functional
Summary of the method: (§2)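 Newborn BALB/c mice, 2–3 days old, ≈2 g, were inoculated intracerebrally with 20 μl medium holding 100 × LD50 SINV. Compound (20 μl, 5, 50 or 100 mg/kg BW) was mixed into the inoculum. There were 11 mice per group, counted at 3–7 days. Virus-alone and compound-alone controls were included.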

[6] = system: Tobacco mosaic virus; assay: Inhibition of TMV U1 multiplication in tobacco BY2 protoplast at 20 nM assessed as inhibition of local lesions on Chenopodium quinoa leaves by local lesion assay after 3 days postinfection; format: functional; settings: U1, 72 h; summary of the method: as §1
[7] = system: Sindbis virus; assay: Decrease in 26S sgRNA level in Sindbis virus XJ160 infected BHK21 cells after 3 hrs postinfection; format: functional, organism-based; settings: BHK-21
Summary of the method: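 BHK-21 cells infected with SINV XJ-160 premixed with compound at MOI 10 in quadruplicate. Viral RNAs quantified at 3 hpi by Northern blot, with β-actin RNA as loading comparison.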

[8] = system: unidentified adenovirus; assay: Antiviral activity against adenovirus in 983A cells assessed as inhibition of virus-induced cytopathogenicity; format: functional, organism-based
Summary of the method: (§3)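 Cells seeded at 2 × 10⁵ per well 24 h before use (BHK-21 for GETV, H9 for HIV, CIK for Reovirus, 983A for adenovirus, Veto for measles virus). Infected at a dose giving 100% cytopathic effect at 3 dpi; virus premixed with compound at final 100, 50, 10, 3, 2, 1.5, 1, 0 nM. Infected and uninfected untreated controls on each plate.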

[9] = system: Eastern equine encephalitis virus; assay: Antiviral activity against Eastern equine encephalitis virus in BHK21 cells assessed as inhibition of virus-induced cytopathogenicity; format: functional, organism-based; settings: BHK-21
[10] = system: Tobacco mosaic virus; assay: Antiviral activity against TMV U1 infected Nicotiana tabacum cv K326 plant leaves assessed as inhibition of systemic virus infection; format: functional, organism-based
[11] = system: Sindbis virus; assay: Antiviral activity against Sindbis virus XJ160 in BHK21 cells assessed as reduction of virus-induced cytopathic effect after 24 hrs; format: functional, organism-based; settings: BHK-21
Summary of the method: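 SINV XJ-160 (2 × 10⁵ pfu/ml, thrice plaque-purified) treated with compound for 15 min, adsorbed 1 h to BHK-21 cells at MOI 0.01 in quadruplicate; washed, fresh DMEM with 5% FBS added, cells kept at 37°C, 5% CO₂. Cytopathic morphology scored by light microscopy at 24 hpi.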

[12] = system: Reovirus sp.; assay: Antiviral activity against Reovirus in CIK cells assessed as inhibition of virus-induced cytopathogenicity; format: functional, organism-based; summary of the method: as §3
[13] = system: Sindbis virus; assay: Reduction of Sindbis virus infection-induced mortality rate in newborn BALB/c mouse assessed as survivors at 100 mg/kg administered 1 hr before infection after 7 days; format: functional
Summary of the method: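 Newborn BALB/c mice, 2–3 days old, ≈2 g, received 20 μl compound at 100 mg/kg BW 1 or 4 h before intracerebral inoculation with 20 μl containing 100 × LD50 SINV. There were 11 mice per group, with survivors counted at 3, 4, 5, 6 and 7 days.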

[14] = system: Sindbis virus; assay: Decrease in 26S sgRNA level in Sindbis virus XJ160 infected BHK21 cells after 24 hrs postinfection; format: functional, organism-based; settings: BHK-21
[15] = system: Tobacco mosaic virus; assay: Inhibition of TMV U1 multiplication in tobacco BY2 protoplast at 40 nM assessed as inhibition of local lesions on Chenopodium quinoa leaves by local lesion assay after 3 days postinfection; format: functional; settings: U1, 72 h; summary of the method: as §1
[16] = system: Sindbis virus; assay: Reduction of mortality rate in Sindbis virus-infected newborn BALB/c mouse assessed as long term survivors at 5 mg/kg; format: functional; summary of the method: as §2

CO[C@@H]1C[C@H](O[C@H]2CC[C@@]3(C)C(=CC[C@H]4C(=O)OC5CO[C@]6(C)OC=C(CC[C@@H]43)[C@H]56)C2)O[C@H](C)[C@H]1O[C@H]1C[C@H](O)[C@H](O[C@@H]2C[C@@H](OC)[C@H](O[C@@H]3O[C@H](CO)[C@@H](O[C@@H]4O[C@H](CO)[C@@H](O)[C@H](O)[C@H]4O)[C@H](O)[C@H]3O)[C@@H](C)O2)[C@@H](C)O1 (stereo partly specified) [PANICULATUMOSIDE C]
selectivity ratio [1]: 16500 | Activity [2]: Active | IC50 [3]: 25 nM | Activity [4]: 1 mm | Activity [5]: 100% | inhibition at 0.02 µM [6]: 40% | Activity [7]: Dose-dependent effect | EC50 [8]: > 25000 nM | EC50 [9]: 2 nM | Activity [10]: Active | Activity [11]: Dose-dependent effect | EC50 [12]: > 25000 nM | Activity [13]: 100% | Activity [14]: Active | inhibition at 0.04 µM [15]: 93% | Activity [16]: 18%
